# Laboratory results as given in ChEMBL document CHEMBL1777764, “Synthesis and evaluation of 1-(1H-indol-3-yl)ethanamine derivatives as new antibacterial agents” (Bioorg Med Chem, 2011).
# Experiments:
# [1] = test system: Klebsiella pneumoniae; assay: microbe, parasite or virus in culture; settings: ATCC 35657, 18 h
# [2] = test system: Staphylococcus aureus; assay: Antibacterial activity against Staphylococcus aureus ATCC 9144 after 18 hrs by broth microdilution method; type: functional; settings: ATCC 9144, 18 h
# Procedure, shortened: (§1)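 MIC by broth microdilution per ISO 20776-1:2006 and CLSI M07-A8. Inoculum 10^6 cfu/ml in Mueller-Hinton broth with compound serially diluted, final concentrations 2 to 128 ug/ml, duplicate rows, no-drug growth control. Incubation 18 h at 37 °C. MIC taken as lowest concentration giving complete inhibition of visible growth. Each compound tested at least twice.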
# [3] = test system: Acinetobacter baumannii; assay: microbe, parasite or virus in culture; settings: ATCC 19606 = CIP 70.34 = JCM 6841, 18 h
# [4] = test system: Serratia marcescens; assay: microbe, parasite or virus in culture; settings: CIP 103551, 18 h
# [5] = test system: MRC5; assay: Cytotoxicity against human MRC5 cells at 1 uM; type: cell-based; settings: mrc5, 1 µM
# [6] = test system: Streptococcus agalactiae; assay: Antibacterial activity against Streptococcus agalactiae ATCC 12400 after 18 hrs by broth microdilution method; type: functional; settings: ATCC 12400, 18 h
# Procedure, shortened: (§2)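 Broth microdilution following ISO 20776-1:2006 and CLSI M07-A8, in Mueller-Hinton broth. Inoculum was 10^6 cfu/ml, with compound serial dilutions spanning 2 to 128 ug/ml and a compound-free growth control well. Plates were incubated 18 h at 37 °C. MIC was the lowest concentration giving complete inhibition of visible growth. Each compound was tested at least twice.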
# [7] = test system: Staphylococcus aureus; assay: Antibacterial activity against Staphylococcus aureus ATCC 29213 after 18 hrs by broth microdilution method; type: functional; settings: ATCC 29213, 18 h
# Procedure, shortened: as §1
# [8] = test system: Staphylococcus aureus; assay: Antibacterial activity against Staphylococcus aureus ATCC 25923 after 18 hrs by broth microdilution method; type: functional; settings: ATCC 25923, 18 h
# Procedure, shortened: as §1
# [9] = test system: Staphylococcus aureus; assay: Antibacterial activity against methicillin-resistant Staphylococcus aureus CIP 65.25 after 18 hrs by broth microdilution method; type: functional; settings: CIP 65.25, 18 h
# Procedure, shortened: as §2
# [10] = test system: Staphylococcus aureus; assay: Antibacterial activity against vancomycin intermediate Staphylococcus aureus […] after 18 hrs by broth microdilution method; type: functional
# Procedure, shortened: as §2
# [11] = test system: Staphylococcus aureus; assay: Antibacterial activity against Staphylococcus aureus ATCC 6538 after 18 hrs by broth microdilution method; type: functional; settings: ATCC 6538, 18 h
# Procedure, shortened: as §1
# [12] = test system: Staphylococcus aureus; assay: Antibacterial activity against Staphylococcus aureus CIP 103428 after 18 hrs by broth microdilution method; type: functional; settings: CIP 103428, 18 h
# Procedure, shortened: as §1
# [13] = test system: Staphylococcus epidermidis; assay: Antibacterial activity against Staphylococcus epidermidis CIP 103627 after 18 hrs by broth microdilution method; type: functional; settings: CIP 103627, 18 h
# Procedure, shortened: as §1
# [14] = test system: KB; assay: Cytotoxicity against human KB cells at 10 uM; type: cell-based
# [15] = test system: Streptococcus pneumoniae; assay: Antibacterial activity against Streptococcus pneumoniae ATCC 6303 after 18 hrs by broth microdilution method; type: functional; settings: ATCC 6303, 18 h
# Procedure, shortened: (§3)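 MIC by broth microdilution per ISO 20776-1:2006 and CLSI M07-A8. Inoculum 10^6 cfu/ml in Mueller-Hinton broth […]. Compound serially diluted, final 2 to 128 ug/ml, duplicate rows, no-drug growth control. Read after 18 h at 37 °C as lowest concentration fully inhibiting visible growth. At least two experiments.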
# [16] = test system: Staphylococcus epidermidis; assay: Antibacterial activity against Staphylococcus epidermidis CIP 81.55 after 18 hrs by broth microdilution method; type: functional; settings: CIP 81.55, 18 h
# Procedure, shortened: as §1
# [17] = test system: HCT-116; assay: Cytotoxicity against human HCT116 cells at 1 uM; type: cell-based; settings: hct-116, 1 µM
# [18] = test system: Enterococcus faecalis; assay: Antibacterial activity against Enterococcus faecalis ATCC 29212 after 18 hrs by broth microdilution method; type: functional; settings: ATCC 29212, 18 h
# Procedure, shortened: as §2
# [19] = test system: Pseudomonas aeruginosa; assay: microbe, parasite or virus in culture; settings: CIP 5933, 18 h
# [20] = test system: MRC5; assay: Cytotoxicity against human MRC5 cells at 10 uM; type: cell-based; settings: mrc5, 10 µM
# [21] = test system: Staphylococcus aureus; assay: Antibacterial activity against Staphylococcus aureus CIP 65.6 after 18 hrs by broth microdilution method; type: functional; settings: CIP 65.6, 18 h
# Procedure, shortened: as §1
# [22] = test system: Staphylococcus aureus; assay: Antibacterial activity against methicillin-resistant Staphylococcus aureus ATCC 33592 after 18 hrs by broth microdilution method; type: functional; settings: ATCC 33592, 18 h
# Procedure, shortened: as §2
# [23] = test system: Enterococcus faecium; assay: Antibacterial activity against Enterococcus faecium CIP 54.32 after 18 hrs by broth microdilution method; type: functional; settings: CIP 54.32, 18 h
# Procedure, shortened: as §2
# [24] = test system: Staphylococcus epidermidis; assay: Antibacterial activity against Staphylococcus epidermidis ATCC 12228 after 18 hrs by broth microdilution method; type: functional; settings: ATCC 12228, 18 h
# Procedure, shortened: as §1
# [25] = test system: KB; assay: Cytotoxicity against human KB cells at 1 uM; type: cell-based
# [26] = test system: Streptococcus pyogenes; assay: Antibacterial activity against Streptococcus pyogenes CIP 104226 after 18 hrs by broth microdilution method; type: functional; settings: CIP 104226, 18 h
# Procedure, shortened: as §2
# [27] = test system: Streptococcus mitis; assay: Antibacterial activity against Streptococcus mitis CIP 103335 after 18 hrs by broth microdilution method; type: functional; settings: CIP 103335, 18 h
# Procedure, shortened: as §2, with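 “broth […].” for “broth.”, “read after” for “incubated”, “with no” for “giving complete inhibition of”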
# [28] = test system: Streptococcus pneumoniae; assay: Antibacterial activity against Streptococcus pneumoniae ATCC 49619 after 18 hrs by broth microdilution method; type: functional; settings: ATCC 49619, 18 h
# Procedure, shortened: as §3
# [29] = test system: Escherichia coli; assay: Antibacterial activity against Escherichia coli ATCC 25922 after 18 hrs by broth microdilution method; type: functional; settings: ATCC 25922, 18 h
# Procedure, shortened: as §2
# [30] = test system: Enterobacter cloacae; assay: microbe, parasite or virus in culture; settings: ATCC 13047, 18 h
# [31] = test system: HCT-116; assay: Cytotoxicity against human HCT116 cells at 10 uM; type: cell-based; settings: hct-116, 10 µM
# [32] = test system: Haemophilus influenzae; assay: Antibacterial activity against Haemophilus influenzae ATCC 49766 after 18 hrs by broth microdilution method; type: functional; settings: ATCC 49766, 18 h
# Procedure, shortened: as §2, with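 “broth […].” for “broth.”, “read after” for “incubated”, “with no” for “giving complete inhibition of”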
Structure (SMILES),MIC [2],Activity [5],MIC [7],MIC [8],MIC [9],MIC [10],MIC [11],MIC [12],MIC [13],Activity [14],MIC [15],MIC [16],Activity [17],Activity [20],MIC [21],MIC [22],MIC [24],Activity [25],MIC [28],Activity [31],further results
Cl.Cl.NCC(NO)c1c[nH]c2cccc(Br)c12 (stereo not given),32 µg/mL,Non-toxic,32 µg/mL,32 µg/mL,32 µg/mL,32 µg/mL,32 µg/mL,32 µg/mL,32 µg/mL,Non-toxic,128 µg/mL,32 µg/mL,Non-toxic,Non-toxic,32 µg/mL,32 µg/mL,32 µg/mL,Non-toxic,128 µg/mL,Non-toxic,MIC [1]: > 128 µg/mL; MIC [3]: > 128 µg/mL; MIC [4]: > 128 µg/mL; MIC [6]: 128 µg/mL; MIC [18]: > 128 µg/mL; MIC [19]: > 128 µg/mL; MIC [23]: > 128 µg/mL; MIC [26]: 128 µg/mL; MIC [27]: 128 µg/mL; MIC [29]: 128 µg/mL; MIC [30]: > 128 µg/mL
Cl.Cl.NCC(NO)c1c[nH]c2cc(Br)ccc12 (stereo not given),16 µg/mL,Non-toxic,16 µg/mL,16 µg/mL,16 µg/mL,16 µg/mL,16 µg/mL,16 µg/mL,16 µg/mL,Non-toxic,64 µg/mL,16 µg/mL,Non-toxic,Non-toxic,16 µg/mL,16 µg/mL,16 µg/mL,Non-toxic,64 µg/mL,Non-toxic,MIC [1]: 64 µg/mL; MIC [3]: 64 µg/mL; MIC [4]: 64 µg/mL; MIC [6]: 128 µg/mL; MIC [18]: > 128 µg/mL; MIC [19]: 64 µg/mL; MIC [23]: > 128 µg/mL; MIC [26]: 128 µg/mL; MIC [27]: 128 µg/mL; MIC [29]: 32 µg/mL; MIC [30]: 64 µg/mL
CC(C)(C)OC(=O)NCC(c1c[nH]c2ccc(Br)cc12)N(O)Cc1ccccc1 (stereo not given),8 µg/mL,Non-toxic,8 µg/mL,8 µg/mL,16 µg/mL,8 µg/mL,8 µg/mL,8 µg/mL,16 µg/mL,Non-toxic,128 µg/mL,16 µg/mL,Non-toxic,Non-toxic,8 µg/mL,16 µg/mL,16 µg/mL,Non-toxic,128 µg/mL,Non-toxic,–
CO/N=C(\C(=O)N[C@@H]1C(=O)N2C(C(=O)O)=C(COC(C)=O)CS[C@H]12)c1csc(N)n1 [CEFOTAXIME],–,–,–,–,–,–,–,–,–,–,0.125 µg/mL,–,–,–,–,–,–,–,0.125 µg/mL,–,MIC [32]: 0.032 µg/mL; MIC [6]: 0.016 µg/mL; MIC [18]: 0.5 µg/mL; MIC [23]: 0.5 µg/mL; MIC [26]: 0.016 µg/mL; MIC [27]: 0.016 µg/mL
CC(C)(C)OC(=O)NCC(c1c[nH]c2cc(Br)ccc12)N(O)Cc1ccccc1 (stereo not given),8 µg/mL,Non-toxic,8 µg/mL,8 µg/mL,16 µg/mL,16 µg/mL,8 µg/mL,8 µg/mL,16 µg/mL,Non-toxic,> 128 µg/mL,16 µg/mL,Non-toxic,Non-toxic,8 µg/mL,16 µg/mL,16 µg/mL,Non-toxic,> 128 µg/mL,Non-toxic,–
